In publication PMC6923438 (Saudi Journal of Biological Sciences, 2019):

How the values were obtained:
STZ-induced T1DM [1] = experiment: Pancreatic islet mass and pancreas histopathology in STZ-induced T1DM; format: in vivo, mice
Outline: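 STZ-diabetic mice (40 mg/kg i.p. × 5 days; glucose >220 mg/dl) were gavaged daily for 2 weeks with test compound at 10 or 20 mg/kg, or glibenclamide 2.5 mg/kg. Pancreas was formalin-fixed, paraffin-embedded, cut at 5 µm and stained with H&E. Islet mass was calculated as pancreas weight × relative β-cell area on slides; ANOVA versus model group.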

STZ-induced T1DM [2] = format: in vivo; conditions: glibenclamide group (2.5 mg/kg), STZ induced mice
Outline: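 Swiss albino mice (20 ± 5 g, either sex) were given STZ 40 mg/kg i.p. for 5 days; mice with fasting glucose >220 mg/dl were taken as diabetic (18/group). They were dosed orally once daily for 2 weeks. Tail-vein glucose (glucometer) and body weight were recorded at intervals; weight loss was taken as day 1 versus pre-sacrifice weight. Liver and kidneys were weighed at sacrifice for organ index.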

3T3-L1 adipocyte = experiment: Glucose consumption in 3T3-L1 adipocyte; format: cell-based
gut microbiota = experiment: 16S rRNA gene sequencing of caecal content, STZ induced diabetic rats; format: in vivo; conditions: STZ + Gli (2.5 mg/kg)
3T3-L1 preadipocyte = 3T3-L1 preadipocyte differentiation; format: cell-based; conditions: Oil Red O, TG content; vs induced control
Outline: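 3T3-L1 cells seeded at 2×10^4 cells/mL in 6-well plates. Differentiation was induced in DMEM with insulin (10 µg/mL), IBMX (0.5 mM), dexamethasone (1 µM) and 10% FBS for 48 h, then DMEM with insulin and FBS, then basic medium changed every 48 h. Test compound (12.5, 25, 50 µg/mL) was present throughout. Lipid droplets stained with Oil Red O 10 days after induction.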

COc1ccc(Cl)cc1C(=O)NCCc1ccc(S(=O)(=O)NC(=O)NC2CCCCC2)cc1 [Glibenclamide, glibenclamide]
pancreas histopathology (STZ-induced T1DM [1]; STZ induced type I DM): almost similar histopathology effect | β-cell mass (STZ-induced T1DM [1]; glibenclamide group (2.5 mg/kg), STZ induced mice): 1.5 ± 0.02 | renal index (STZ-induced T1DM [2]): 1.41 ± 0.13 | Glucose consumption (in words) (3T3-L1 adipocyte): significantly increased | Glucose consumption (3T3-L1 adipocyte; 1 µg/mL): 12.62 ± 0.67 mmol/L | Actinobacteria, 16S rRNA gene sequencing of caecal content (gut microbiota): 0.35 ± 0.03 | Bacteroidates, 16S rRNA gene sequencing of caecal content (gut microbiota): 0.28 ± 0.05 | Bacteroidetes, 16S rRNA gene sequencing of caecal content (gut microbiota): 0.23 ± 0.09 | Bifldobacteriales, 16S rRNA gene sequencing of caecal content (gut microbiota): 0.5 ± 0.04 | Burkholderiaies, 16S rRNA gene sequencing of caecal content (gut microbiota): 0.34 ± 0.04 | Campylobacterioles, 16S rRNA gene sequencing of caecal content (gut microbiota): 0.61 ± 0.09 | Clostridiales, 16S rRNA gene sequencing of caecal content (gut microbiota): 0.29 ± 0.05 | Coriobacteriales, 16S rRNA gene sequencing of caecal content (gut microbiota): 0.32 ± 0.09 | Cyanobacteria, 16S rRNA gene sequencing of caecal content (gut microbiota): 0.3 ± 0.07 | Desulfovibrionales, 16S rRNA gene sequencing of caecal content (gut microbiota): 0.25 ± 0.06 | Enterobacteriales, 16S rRNA gene sequencing of caecal content (gut microbiota): 0.3 ± 0.06 | Eryslpelotrichales, 16S rRNA gene sequencing of caecal content (gut microbiota): 0.5 ± 0.07 | Firmicutes, 16S rRNA gene sequencing of caecal content (gut microbiota): 0.22 ± 0.07 | Lactibacllales, 16S rRNA gene sequencing of caecal content (gut microbiota): 0.25 ± 0.03 | Proteobacteria, 16S rRNA gene sequencing of caecal content (gut microbiota): 0.28 ± 0.04 | Selenomonadales, 16S rRNA gene sequencing of caecal content (gut microbiota): 0.16 ± 0.03 | Verrucomicrobia, 16S rRNA gene sequencing of caecal content (gut microbiota): 0.21 ± 0.07 | Verrucomicrobiales, 16S rRNA gene sequencing of caecal content (gut microbiota): 0.36 ± 0.08 | 3T3-L1 preadipocyte differentiation (3T3-L1 preadipocyte): significant differentiation
